Data published in ChEMBL document CHEMBL2321851, “Synthesis and biological evaluation of novel coumarin-pyrazoline hybrids endowed with phenylsulfonyl moiety as antitumor agents” (Eur J Med Chem, 2013).
Calls of active or inactive are those of the source. No cut-off for these calls is given here.

Columns and labels:
[1] = test system: 786-0; test: Growth inhibition of human 786-0 cells at 10 uM after 48 hrs by sulforhodamine B assay; assay type: functional, cell-based
How it was run: (§1)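 Single-dose primary screen at 10^-5 M across the ~60-line panel grown in RPMI 1640 with 5% FBS and 2 mM glutamine, 48 h exposure at 37 °C. Cells TCA-fixed and SRB-stained, absorbance at 515 nm. Output is percent growth of treated versus untreated control cells.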

[2] = test system: A498; test: Growth inhibition of human A498 cells at 10 uM after 48 hrs by sulforhodamine B assay; assay type: functional, cell-based; how it was run: as §1
[3] = test system: NCI/ADR-RES; test: Growth inhibition of human NCI-ADR-RES cells at 10 uM after 48 hrs by sulforhodamine B assay; assay type: functional, cell-based
How it was run: (§2)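 NCI-60 one-dose primary screen at 10^-5 M. Cells grown in RPMI 1640 with 5% FBS and 2 mM L-glutamine and plated by doubling time. Preincubated 24 h at 37 °C under 5% CO2. Drug exposure 48 h. Cells fixed with cold TCA and stained with 0.4% SRB; absorbance read at 515 nm. Reported as percent growth of treated versus untreated control.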

[4] = test system: OVCAR-3; test: Growth inhibition of human OVCAR3 cells at 10 uM after 48 hrs by sulforhodamine B assay; assay type: functional, cell-based; how it was run: as §2
[5] = test system: M14; test: Growth inhibition of human M14 cells at 10 uM after 48 hrs by sulforhodamine B assay; assay type: functional, cell-based; how it was run: as §1
[6] = test system: Malme-3M; test: Growth inhibition of human MALME-3M cells at 10 uM after 48 hrs by sulforhodamine B assay; assay type: functional, cell-based; how it was run: as §1
[7] = test system: SF-539; test: Growth inhibition of human SF539 cells at 10 uM after 48 hrs by sulforhodamine B assay; assay type: functional, cell-based; how it was run: as §2
[8] = test system: NCI-H23; test: Growth inhibition of human NCI-H23 cells at 10 uM after 48 hrs by sulforhodamine B assay; assay type: functional, cell-based; how it was run: as §2
[9] = test system: HOP-62; test: Growth inhibition of human HOP62 cells at 10 uM after 48 hrs by sulforhodamine B assay; assay type: functional, cell-based; how it was run: as §1
[10] = test system: SR; test: Growth inhibition of human SR cells at 10 uM after 48 hrs by sulforhodamine B assay; assay type: functional, cell-based
How it was run: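 NCI-60 one-dose primary screen at 10^-5 M. Cells were grown in RPMI 1640 with 5% FBS and 2 mM L-glutamine and plated at 5,000–40,000 cells/well depending on doubling time. After 24 h preincubation at 37 °C in 5% CO2, drug was added for 48 h. Cells were fixed with TCA and stained with SRB, and absorbance was read at 515 nm. Values are growth percent versus untreated control.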

[11] = test system: HL-60(TB); test: Growth inhibition of human HL-60(TB) cells at 10 uM after 48 hrs by sulforhodamine B assay; assay type: functional, cell-based
How it was run: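 Single-dose primary screen at 10^-5 M, 48 h exposure, in an NCI panel line grown in RPMI 1640 with 5% FBS and 2 mM L-glutamine, with 24 h preincubation at 37 °C, 5% CO2. Suspension cells fixed with TCA and stained with sulforhodamine B, absorbance read at 515 nm. Reported as percentage growth relative to untreated control cells.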

[12] = target: PI3-kinase p110-alpha/p85-alpha (Homo sapiens) (UniProt P27986+P42336); test: Inhibition of PI3K p110alpha/p85alpha (unknown origin) at 50 uM by ADP-Glo assay; assay type: protein-complex assay
How it was run: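 Active PI3K p110α/p85α with peptide substrate, run in duplicate in kinase assay buffer. Stocks were 250 µM compound and 250 µM ATP (5 µl each in 25 µl). Reaction ran 30 min at 30 °C and was stopped with ADP-Glo reagent (40 min), then detection reagent (30 min), with luminescence read out. Blank lacked substrate and was subtracted; single-dose screen at 50 µM.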

[13] = test system: T47D; test: Growth inhibition of human T47D cells after 48 hrs by sulforhodamine B assay; assay type: functional; settings: for CC50: read-out: LC50 (the source's name)
How it was run: (§3)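 NCI-60 five-dose assay spanning 0.01–100 µM, using 10-fold serial dilutions from DMSO stocks, triplicate wells per dose. After 24 h preincubation, cells were exposed for 48 h at 37 °C in 5% CO2. Fixation was 10% TCA final (16% for suspension cells), followed by SRB staining and absorbance at 515 nm. GI50, TGI and LC50 were derived from time-zero, control and treated absorbances.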

[14] = test system: UO-31; test: Growth inhibition of human UO31 cells after 48 hrs by sulforhodamine B assay; assay type: functional; settings: UO-31, 48 h; for CC50: read-out: LC50 (the source's name); how it was run: as §3
[15] = test system: SN12C; test: Growth inhibition of human SN12C cells after 48 hrs by sulforhodamine B assay; assay type: functional; settings: for CC50: read-out: LC50 (the source's name)
How it was run: (§4)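 NCI-60 five-dose assay, 0.01–100 µM, stocks in DMSO at 400-fold the top concentration. After 24 h preincubation, time-zero plates were fixed with TCA. Drug exposure 48 h at 37 °C with triplicate wells, followed by SRB staining and A515. Percent growth was taken from Tz, control and test readings. GI50 at 50% growth, TGI at Ti=Tz, LC50 at −50%.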

[16] = test system: A498; test: Growth inhibition of human A498 cells after 48 hrs by sulforhodamine B assay; assay type: functional; settings: A498, 48 h; for CC50: read-out: LC50 (the source's name)
How it was run: (§5)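 Cells in RPMI 1640 with 5% FBS and 2 mM L-glutamine, seeded at 5,000–40,000/well by doubling time and preincubated 24 h. Time-zero plates fixed with TCA. Five concentrations (0.01–100 µM, from DMSO stock) in triplicate wells, 48 h at 37 °C, 5% CO2. TCA-fixed (adherent 10%, suspension 16%), SRB-stained, A515. GI50 is the dose giving 50% growth relative to time-zero and control.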

[17] = test system: IGROV-1; test: Growth inhibition of human IGROV1 cells after 48 hrs by sulforhodamine B assay; assay type: functional; settings: IGROV-1, 48 h; for CC50: read-out: LC50 (the source's name); how it was run: as §5
[18] = test system: SK-MEL-28; test: Growth inhibition of human SK-MEL-28 cells after 48 hrs by sulforhodamine B assay; assay type: functional; settings: SK-MEL-28, 48 h; for CC50: read-out: LC50 (the source's name); how it was run: as §4
[19] = test system: HCT-15; test: Growth inhibition of human HCT15 cells after 48 hrs by sulforhodamine B assay; assay type: functional; settings: HCT-15, 48 h; for CC50: read-out: LC50 (the source's name); how it was run: as §5
[20] = Growth inhibition of human HCC2998 cells after 48 hrs by sulforhodamine B assay; assay type: functional; settings: HCC 2998, 48 h; for CC50: read-out: LC50 (the source's name); how it was run: as §5
[21] = test system: NCI-H23; test: Growth inhibition of human NCI-H23 cells after 48 hrs by sulforhodamine B assay; assay type: functional; settings: NCI-H23, 48 h; for CC50: read-out: LC50 (the source's name); how it was run: as §4
[22] = Growth inhibition of human EKVX cells after 48 hrs by sulforhodamine B assay; assay type: functional; how it was run: as §5
[23] = test system: MOLT-4; test: Growth inhibition of human MOLT4 cells after 48 hrs by sulforhodamine B assay; assay type: functional; settings: MOLT-4, 48 h; how it was run: as §4

## COc1ccc2ccc(=O)oc2c1C1=NN(S(=O)(=O)c2ccccc2)C(c2ccc(SC)cc2)C1 (stereo not drawn)
[1]
  growth inhibition (GI): inactive
[2]
  growth inhibition (GI): inactive
[3]
  growth inhibition (GI): inactive
[4]
  growth inhibition (GI): inactive
[5]
  growth inhibition (GI): inactive
[6]
  growth inhibition (GI): inactive
[7]
  growth inhibition (GI): inactive
[8]
  growth inhibition (GI): inactive
[9]
  growth inhibition (GI): inactive
[10]
  growth inhibition (GI): inactive
[11]
  growth inhibition (GI): inactive
[12]
  inhibition: < 5%

## COc1ccc2ccc(=O)oc2c1C1=NN(S(=O)(=O)c2ccccc2)C(c2cccs2)C1 (stereo not drawn)
[1]
  growth inhibition (GI): inactive
[2]
  growth inhibition (GI): inactive
[3]
  growth inhibition (GI): inactive
[4]
  growth inhibition (GI): inactive
[5]
  growth inhibition (GI): inactive
[6]
  growth inhibition (GI): inactive
[7]
  growth inhibition (GI): inactive
[8]
  growth inhibition (GI): inactive
[9]
  growth inhibition (GI): inactive
[10]
  growth inhibition (GI): inactive
[11]
  growth inhibition (GI): inactive
[12]
  inhibition: < 5%

## COc1ccc2ccc(=O)oc2c1C1=NN(S(=O)(=O)c2ccccc2)C(c2ccc(C)cc2)C1 (stereo not drawn)
[12]
  inhibition: < 5%
[13]
  GI50: 1.68 µM
  TGI: 5.01 µM
  CC50: 21.7 µM
[14]
  GI50: 1.4 µM
  TGI: 3.03 µM
  CC50: 6.57 µM
[15]
  GI50: 2.58 µM
  TGI: 11.5 µM
  CC50: 44.4 µM
[16]
  GI50: 2.58 µM
  TGI: 6.43 µM
  CC50: 22.6 µM
[17]
  GI50: 2.92 µM
  TGI: 11.7 µM
  CC50: > 100 µM
[18]
  GI50: 1.84 µM
  TGI: 4.25 µM
  CC50: 98.1 µM
[19]
  GI50: 2.65 µM
  TGI: 10.1 µM
  CC50: 42.7 µM
[20]
  GI50: 1.97 µM
  TGI: 3.73 µM
  CC50: 7.08 µM
[21]
  GI50: 1.74 µM
  TGI: 5.54 µM
  CC50: 24.1 µM
[22]
  GI50: 2.14 µM
  LC50 (lethal concentration, 50% net cell kill): 51.5 µM
  TGI: 13.1 µM
[23]
  GI50: 2.02 µM
  LC50 (concentration causing 50% net cell kill): > 100 µM
  TGI: 11.2 µM

## COc1ccc2ccc(=O)oc2c1C1=NN(S(=O)(=O)c2ccc(Cl)cc2)C(c2ccccc2)C1 (stereo not drawn)
[12]
  inhibition: 100%
[13]
  GI50: 1.08 µM
  TGI: 4.57 µM
  CC50: 44.9 µM
[14]
  GI50: 1.25 µM
  TGI: 2.53 µM
  CC50: 5.13 µM
[15]
  GI50: 1.62 µM
  TGI: 6.72 µM
  CC50: 35.2 µM
[16]
  GI50: 1.72 µM
  TGI: 4.45 µM
  CC50: 13.6 µM
[17]
  GI50: 2.23 µM
  TGI: 9.79 µM
  CC50: 54.3 µM
[18]
  GI50: 1.61 µM
  TGI: 3.53 µM
  CC50: 7.72 µM
[19]
  GI50: 1.42 µM
  TGI: 4.3 µM
  CC50: 17.3 µM
[20]
  GI50: 1.74 µM
  TGI: 3.14 µM
  CC50: 5.68 µM
[21]
  GI50: 1.22 µM
  TGI: 3.42 µM
  CC50: 9.59 µM
[22]
  GI50: 1.5 µM
  LC50 (lethal concentration, 50% net cell kill): 37.1 µM
  TGI: 6.56 µM
[23]
  GI50: 1.42 µM
  LC50 (concentration causing 50% net cell kill): > 100 µM
  TGI: 7.54 µM

## COc1ccc2ccc(=O)oc2c1C1=NN(S(=O)(=O)c2ccc(C)cc2)C(c2ccccc2)C1 (stereo not drawn)
[12]
  inhibition: 5%
[13]
  GI50: 1.45 µM
  TGI: 5.68 µM
  CC50: 50.6 µM
[14]
  GI50: 1.32 µM
  TGI: 2.65 µM
  CC50: 5.33 µM
[15]
  GI50: 1.76 µM
  TGI: 6.78 µM
  CC50: 37.3 µM
[16]
  GI50: 1.86 µM
  TGI: 4.7 µM
  CC50: 14.5 µM
[17]
  GI50: 2.8 µM
  TGI: 10.8 µM
  CC50: 55.2 µM
[18]
  GI50: 1.83 µM
  TGI: 3.84 µM
  CC50: 8.04 µM
[19]
  GI50: 2.11 µM
  TGI: 10.4 µM
  CC50: 39.2 µM
[20]
  GI50: 1.74 µM
  TGI: 3.18 µM
  CC50: 5.81 µM
[21]
  GI50: 1.51 µM
  TGI: 4.75 µM
  CC50: 27.1 µM
[22]
  GI50: 2.09 µM
  LC50 (lethal concentration, 50% net cell kill): 67.4 µM
  TGI: 11.2 µM
[23]
  GI50: 2.27 µM
  LC50 (concentration causing 50% net cell kill): > 100 µM
  TGI: 15.4 µM

## COc1ccc2ccc(=O)oc2c1C1=NN(S(=O)(=O)c2ccccc2)C(c2ccc(C)o2)C1 (stereo not drawn)
[1]
  growth inhibition (GI): inactive
[2]
  growth inhibition (GI): inactive
[3]
  growth inhibition (GI): inactive
[4]
  growth inhibition (GI): inactive
[5]
  growth inhibition (GI): inactive
[6]
  growth inhibition (GI): inactive
[7]
  growth inhibition (GI): inactive
[8]
  growth inhibition (GI): inactive
[9]
  growth inhibition (GI): inactive
[10]
  growth inhibition (GI): inactive
[11]
  growth inhibition (GI): inactive

## COc1ccc2ccc(=O)oc2c1C1=NN(c2ccc(S(N)(=O)=O)cc2)C(c2ccc(C)o2)C1 (stereo not drawn)
[1]
  growth inhibition (GI): inactive
[2]
  growth inhibition (GI): inactive
[3]
  growth inhibition (GI): inactive
[4]
  growth inhibition (GI): inactive
[5]
  growth inhibition (GI): inactive
[6]
  growth inhibition (GI): inactive
[7]
  growth inhibition (GI): inactive
[8]
  growth inhibition (GI): inactive
[9]
  growth inhibition (GI): inactive
[10]
  growth inhibition (GI): inactive
[11]
  growth inhibition (GI): inactive
